Data: ChEMBL document CHEMBL1140433, “Design, synthesis, and evaluation of pharmacological properties of cinnamic derivatives as antiatherogenic agents” (2005)

Assays:
Assay type in all cases: functional, Homo sapiens
HMEC [1] = experiment: Ability to inhibit HMEC1-mediated LDL oxidation at 10 uM evaluated by TBARS formation in the presence of copper; set-up: scale not given: the % may be the effect or the level left
Summary of the method: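 Human plasma LDL (100 µg apoB/mL) was incubated with subconfluent HMEC-1 in serum-free RPMI-1640 with 1 µM Cu2+ for 6 h at 37 °C. Cells had been serum-starved for 24 h. Compound was added in DMSO just before oxidation, in duplicate. TBARS in the medium were measured fluorimetrically (Yagi), as % of cell-oxidized LDL without antioxidant. Mean of four determinations.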

HMEC [2] = experiment: Cytotoxic effect of LDL oxidized by HMEC1 cells at 10 uM by MTT assay expressed as percentage of viability in unstimulated control
Summary of the method: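 LDL (100 µg apoB/mL) was first oxidized by HMEC-1 for 6 h in RPMI with 1 µM Cu2+ and compound at 10 µM. This LDL then stayed on serum-starved HMEC-1 for a 24 h pulse. Viability was read by MTT as % of control cells in fresh RPMI without LDL or antioxidant. Mean of four determinations.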

HMEC [3] = experiment: Ability to inhibit HMEC1-mediated LDL oxidation at 10 uM evaluated by TBARS formation in the absence of copper; set-up: scale not given: the % may be the effect or the level left
HMEC [4] = experiment: Ability to inhibit HMEC1-mediated LDL oxidation at 100 uM evaluated by TBARS formation in the absence of copper; set-up: scale not given: the % may be the effect or the level left

| SMILES | Activity (HMEC [1]) | Activity (HMEC [2]) | Activity (HMEC [3]) | Activity (HMEC [4]) |
| --- | --- | --- | --- | --- |
| CCOP(=O)(O)/C=C/c1ccc(O)c(OC)c1 | 52.7% | 21.7% |  |  |
| CCOP(=O)(O)/C=C/c1cc(OC)c(O)c(OC)c1 | 16% | 45% |  |  |
| CCOP(=O)(O)/C=C/c1ccc(O)cc1 | 101% | 13.3% |  |  |
| COc1ccc(/C=C/C(=O)Nc2ccccn2)cc1OC | 100% | 20.7% |  |  |
| COc1cc(/C=C/C(=O)SCCNC(C)=O)cc(OC)c1O | 12.7% | 88.7% | 18% | 8% |
| CCOP(=O)(/C=C/c1cc(OC)c(O)c(OC)c1)OCC | 13% | 81% |  |  |
| COc1cc(/C=C/C(=O)SCCNC(C)=O)ccc1O | 40.3% | 69.3% |  |  |
| CCOP(=O)(/C=C/c1ccc(O)c(OC)c1)OCC | 32.3% | 75.7% |  |  |
| CCOP(=O)(/C=C/c1ccc(O)cc1)OCC | 77.6% | 65.3% |  |  |
| COc1ccc(/C=C/C(=O)SCCNC(C)=O)cc1 | 109% | 21.7% |  |  |
| COc1cc(/C=C/C(=O)NCCc2c[nH]c3ccccc23)ccc1O | 9.6% | 93.6% |  |  |
| COc1cccc(/C=C/C(=O)Nc2ccccn2)c1 | 61.3% | 48.7% |  |  |
| CC(=O)NCCSC(=O)/C=C/c1ccc(O)cc1 | 95.6% | 22.6% |  |  |
| Cc1c(C)c2c(c(C)c1O)CC[C@@](C)(CCC[C@H](C)CCC[C@H](C)CCCC(C)C)O2 [ALPHA-TOCOPHEROL] | 55% | 29% |  |  |
| CC(C)(Sc1cc(C(C)(C)C)c(O)c(C(C)(C)C)c1)Sc1cc(C(C)(C)C)c(O)c(C(C)(C)C)c1 [PROBUCOL] | 10% | 92% |  |  |
